Measurements taken from ChEMBL document CHEMBL5724801, “EUbOPEN Chemogenomics Library - Multiplex” (2024).
Where “and” joins values, the source holds several entries; their conditions need not be identical. Identical values can stand only once.

Legend:
Format in all cases: toxicity, cell-based
HEK-293T = assay: Multiplex assay against HEK293T; conditions: human
Method in brief: (§1)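 Live cells carried four stains from seeding: Hoechst33342, BioTracker Green Microtubule Cytoskeleton Dye, MitoTracker Red and Annexin V Alexa Fluor 680. They were imaged on a CQ1 microscope at 37°C and 5% CO2 after compound addition. Using CellPathfinder machine-learning gating, cells were split into Hoechst high-intensity objects or normal cells, normal cells into healthy, pyknosed or fragmented nuclei, and pyknosed cells into mitotic or apoptotic; tubulin, mitochondrial-mass and membrane-permeability phenotypes are per cents of healthy-nucleus cells.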

U2OS = assay: Multiplex assay against U2OS; conditions: human; method in brief: as §1
Fibroblast = assay: Multiplex assay against human fibroblast; method in brief: as §1
[1] = 12 h, 1 µM, compound concentration 1 uM
[2] = 12 h, 10 µM, compound concentration 10 uM
[3] = 24 h, 1 µM, compound concentration 1 uM
[4] = 24 h, 10 µM, compound concentration 10 uM
[5] = 48 h, 1 µM, compound concentration 1 uM
[6] = 48 h, 10 µM, compound concentration 10 uM

## COCCn1c(C)c(C)s/c1=N\C(=O)C1C(C)(C)C1(C)C
HEK-293T; [1]
  Population Apoptotic (%): 37% and 41%
  Population Fragmented Nuclei (%): 10% and 5%
  Population Healthy Nuclei (%): 77% and 82%
  Population Hoechst High Intensity Objects (%): 6% and 4%
  Population Membrane Permeable-Phenotype (%): 0%
  Population Mitochondria Different-Phenotype (%): 45% and 77%
  Population Mitotic Cells (%): 62% and 58%
  Population Normal (%): 93% and 95%
  Population Pyknosed Nuclei (%): 12%
  Population Tubulin-Different-Phenotype (%): 29% and 26%
  Total Cell Count: 335 and 304
HEK-293T; [2]
  Population Apoptotic (%): 77% and 53%
  Population Healthy Nuclei (%): 52% and 75%
  Population Hoechst High Intensity Objects (%): 18% and 11%
  Population Membrane Permeable-Phenotype (%): 0%
  Population Mitochondria Different-Phenotype (%): 91% and 72%
  Population Mitotic Cells (%): 22% and 46%
  Population Normal (%): 81% and 88%
  Population Pyknosed Nuclei (%): 13% and 16%
  Population Tubulin-Different-Phenotype (%): 67% and 38%
HEK-293T; [3]
  Population Apoptotic (%): 19% and 35%
  Population Fragmented Nuclei (%): 7% and 8%
  Population Healthy Nuclei (%): 81%
  Population Hoechst High Intensity Objects (%): 4% and 7%
  Population Membrane Permeable-Phenotype (%): 0%
  Population Mitochondria Different-Phenotype (%): 26% and 47%
  Population Mitotic Cells (%): 80% and 64%
  Population Normal (%): 95% and 92%
  Population Pyknosed Nuclei (%): 11% and 10%
  Population Tubulin-Different-Phenotype (%): 20% and 17%
  Total Cell Count: 447 and 383
HEK-293T; [4]
  Population Apoptotic (%): 71% and 45%
  Population Fragmented Nuclei (%): 30% and 11%
  Population Healthy Nuclei (%): 61% and 75%
  Population Hoechst High Intensity Objects (%): 15% and 7%
  Population Membrane Permeable-Phenotype (%): 0%
  Population Mitochondria Different-Phenotype (%): 53% and 62%
  Population Mitotic Cells (%): 28% and 54%
  Population Normal (%): 84% and 92%
  Population Pyknosed Nuclei (%): 8% and 13%
  Population Tubulin-Different-Phenotype (%): 36% and 30%
HEK-293T; [5]
  Population Apoptotic (%): 20% and 45%
  Population Fragmented Nuclei (%): 13% and 11%
  Population Healthy Nuclei (%): 75% and 81%
  Population Hoechst High Intensity Objects (%): 3%
  Population Membrane Permeable-Phenotype (%): 0%
  Population Mitochondria Different-Phenotype (%): 22% and 31%
  Population Mitotic Cells (%): 79% and 55%
  Population Normal (%): 96% and 97%
  Population Pyknosed Nuclei (%): 11% and 7%
  Population Tubulin-Different-Phenotype (%): 14% and 12%
  Total Cell Count: 649 and 567
HEK-293T; [6]
  Population Apoptotic (%): 60% and 38%
  Population Fragmented Nuclei (%): 18% and 13%
  Population Healthy Nuclei (%): 73% and 79%
  Population Hoechst High Intensity Objects (%): 2% and 4%
  Population Membrane Permeable-Phenotype (%): 2% and 0%
  Population Mitochondria Different-Phenotype (%): 30% and 46%
  Population Mitotic Cells (%): 40% and 61%
  Population Normal (%): 97% and 95%
  Population Pyknosed Nuclei (%): 8% and 6%
  Population Tubulin-Different-Phenotype (%): 31% and 24%
  Total Cell Count: 191 and 493
U2OS; [1]
  Population Apoptotic (%): 88% and 71%
  Population Fragmented Nuclei (%): 24% and 20%
  Population Healthy Nuclei (%): 69% and 74%
  Population Hoechst High Intensity Objects (%): 0%
  Population Membrane Permeable-Phenotype (%): 8% and 11%
  Population Mitochondria Different-Phenotype (%): 1% and 3%
  Population Mitotic Cells (%): 11% and 28%
  Population Normal (%): 99% and 100%
  Population Pyknosed Nuclei (%): 6% and 5%
  Population Tubulin-Different-Phenotype (%): 3% and 5%
  Total Cell Count: 271 and 135
U2OS; [2]
  Population Apoptotic (%): 73% and 80%
  Population Fragmented Nuclei (%): 33% and 20%
  Population Healthy Nuclei (%): 52% and 68%
  Population Hoechst High Intensity Objects (%): 2% and 0%
  Population Membrane Permeable-Phenotype (%): 10% and 9%
  Population Mitochondria Different-Phenotype (%): 4% and 3%
  Population Mitotic Cells (%): 26% and 20%
  Population Normal (%): 97% and 100%
  Population Pyknosed Nuclei (%): 13% and 11%
  Population Tubulin-Different-Phenotype (%): 5% and 4%
  Total Cell Count: 220 and 135
U2OS; [3]
  Population Apoptotic (%): 89% and 83%
  Population Fragmented Nuclei (%): 18%
  Population Healthy Nuclei (%): 75% and 77%
  Population Hoechst High Intensity Objects (%): 0%
  Population Membrane Permeable-Phenotype (%): 5% and 9%
  Population Mitochondria Different-Phenotype (%): 3%
  Population Mitotic Cells (%): 10% and 16%
  Population Normal (%): 99%
  Population Pyknosed Nuclei (%): 6% and 3%
  Population Tubulin-Different-Phenotype (%): 2% and 4%
  Total Cell Count: 314 and 157
U2OS; [4]
  Population Apoptotic (%): 80% and 88%
  Population Fragmented Nuclei (%): 28% and 21%
  Population Healthy Nuclei (%): 58% and 66%
  Population Hoechst High Intensity Objects (%): 1%
  Population Membrane Permeable-Phenotype (%): 8% and 10%
  Population Mitochondria Different-Phenotype (%): 8% and 1%
  Population Mitotic Cells (%): 19% and 11%
  Population Normal (%): 98%
  Population Pyknosed Nuclei (%): 12%
  Population Tubulin-Different-Phenotype (%): 2% and 9%
  Total Cell Count: 257 and 141
U2OS; [5]
  Population Apoptotic (%): 94% and 100%
  Population Fragmented Nuclei (%): 12% and 15%
  Population Healthy Nuclei (%): 79%
  Population Hoechst High Intensity Objects (%): 1%
  Population Membrane Permeable-Phenotype (%): 5% and 9%
  Population Mitochondria Different-Phenotype (%): 2% and 1%
  Population Mitotic Cells (%): 5% and 0%
  Population Normal (%): 98%
  Population Pyknosed Nuclei (%): 8% and 4%
  Population Tubulin-Different-Phenotype (%): 4% and 5%
  Total Cell Count: 459 and 218
U2OS; [6]
  Population Apoptotic (%): 81% and 96%
  Population Fragmented Nuclei (%): 22% and 15%
  Population Healthy Nuclei (%): 62% and 71%
  Population Hoechst High Intensity Objects (%): 2% and 1%
  Population Membrane Permeable-Phenotype (%): 11% and 4%
  Population Mitochondria Different-Phenotype (%): 4%
  Population Normal (%): 97% and 98%
  Population Pyknosed Nuclei (%): 14% and 12%
  Population Tubulin-Different-Phenotype (%): 5% and 2%
  Total Cell Count: 305 and 206
Fibroblast; [1]
  Population Apoptotic (%): 43% and 40%
  Population Fragmented Nuclei (%): 18% and 22%
  Population Healthy Nuclei (%): 69% and 57%
  Population Hoechst High Intensity Objects (%): 0% and 4%
  Population Membrane Permeable-Phenotype (%): 0% and 1%
  Population Mitochondria Different-Phenotype (%): 7% and 5%
  Population Mitotic Cells (%): 56% and 60%
  Population Normal (%): 99% and 95%
  Population Pyknosed Nuclei (%): 11% and 19%
  Population Tubulin-Different-Phenotype (%): 34% and 32%
  Total Cell Count: 136 and 133
Fibroblast; [2]
  Population Apoptotic (%): 64% and 37%
  Population Fragmented Nuclei (%): 19% and 38%
  Population Healthy Nuclei (%): 59% and 40%
  Population Hoechst High Intensity Objects (%): 2% and 6%
  Population Mitochondria Different-Phenotype (%): 14% and 8%
  Population Mitotic Cells (%): 35% and 62%
  Population Normal (%): 97% and 93%
  Population Pyknosed Nuclei (%): 20% and 21%
  Population Tubulin-Different-Phenotype (%): 56% and 64%
  Total Cell Count: 167 and 120
Fibroblast; [3]
  Population Apoptotic (%): 64% and 54%
  Population Fragmented Nuclei (%): 15% and 28%
  Population Healthy Nuclei (%): 72% and 54%
  Population Hoechst High Intensity Objects (%): 2% and 3%
  Population Membrane Permeable-Phenotype (%): 1% and 5%
  Population Mitochondria Different-Phenotype (%): 5%
  Population Mitotic Cells (%): 35% and 45%
  Population Normal (%): 97% and 96%
  Population Pyknosed Nuclei (%): 11% and 17%
  Population Tubulin-Different-Phenotype (%): 38% and 37%
  Total Cell Count: 122 and 132
Fibroblast; [4]
  Population Apoptotic (%): 68% and 33%
  Population Fragmented Nuclei (%): 20% and 40%
  Population Healthy Nuclei (%): 59% and 36%
  Population Hoechst High Intensity Objects (%): 4% and 3%
  Population Membrane Permeable-Phenotype (%): 0% and 11%
  Population Mitochondria Different-Phenotype (%): 15% and 19%
  Population Mitotic Cells (%): 31% and 66%
  Population Normal (%): 95% and 96%
  Population Pyknosed Nuclei (%): 19% and 23%
  Population Tubulin-Different-Phenotype (%): 61% and 66%
  Total Cell Count: 154 and 120
Fibroblast; [5]
  Population Apoptotic (%): 60%
  Population Fragmented Nuclei (%): 23% and 31%
  Population Healthy Nuclei (%): 63% and 56%
  Population Hoechst High Intensity Objects (%): 4% and 7%
  Population Membrane Permeable-Phenotype (%): 0% and 2%
  Population Mitochondria Different-Phenotype (%): 4%
  Population Mitotic Cells (%): 40%
  Population Normal (%): 95% and 92%
  Population Pyknosed Nuclei (%): 12% and 11%
  Population Tubulin-Different-Phenotype (%): 43% and 45%
  Total Cell Count: 123 and 140
Fibroblast; [6]
  Population Apoptotic (%): 75% and 58%
  Population Fragmented Nuclei (%): 23% and 49%
  Population Healthy Nuclei (%): 56% and 34%
  Population Hoechst High Intensity Objects (%): 7% and 8%
  Population Membrane Permeable-Phenotype (%): 0% and 14%
  Population Mitochondria Different-Phenotype (%): 22% and 11%
  Population Mitotic Cells (%): 25% and 41%
  Population Normal (%): 92% and 91%
  Population Pyknosed Nuclei (%): 20% and 16%
  Population Tubulin-Different-Phenotype (%): 67% and 65%
  Total Cell Count: 151 and 111
